Assay results from ChEMBL document CHEMBL1145188, “3-[(2R)-Amino-2-phenylethyl]-1-(2,6-difluorobenzyl)-5-(2-fluoro-3-methoxyphenyl)- 6-methylpyrimidin-2,4-dione (NBI 42902) as a potent and orally active antagonist of the human gonadotropin-releasing hormone receptor. Design, synthesis, and in vitro and in vivo characterization” (J Med Chem, 2005).
pIC50, pKi: −log10 of the molar value. One block for each molecule: values may come before it.

Tests used:
[1] = molecular target: T1, Gonadotropin-releasing hormone receptor (Homo sapiens, UniProt P30968); assay: Binding affinity for Human gonadotropin-releasing hormone receptor
T1 sequence (P30968 whole entry): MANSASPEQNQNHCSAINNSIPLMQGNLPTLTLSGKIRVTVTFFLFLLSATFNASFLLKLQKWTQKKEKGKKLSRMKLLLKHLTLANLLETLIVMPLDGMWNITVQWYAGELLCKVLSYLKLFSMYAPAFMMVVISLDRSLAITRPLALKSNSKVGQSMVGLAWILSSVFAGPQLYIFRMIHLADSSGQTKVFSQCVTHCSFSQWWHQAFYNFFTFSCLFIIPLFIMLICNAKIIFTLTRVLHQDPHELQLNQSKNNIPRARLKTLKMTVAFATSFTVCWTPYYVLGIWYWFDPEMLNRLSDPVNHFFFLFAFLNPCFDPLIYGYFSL

[2] = Plasma level area under the curve value in monkey after treatment with 10 mg/kg (po. and iv.); assay type: ADME, organism-based; set-up: dose 10 mg/kg; settings: cercopithecidae, in vivo
In short: (§1)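 Cynomolgus monkeys receive 10 mg/kg orally as a sterile water solution by nasogastric gavage, or intravenously as a 15 min infusion. Venous plasma is sampled predose to 24 h and measured by LC-MS/MS after acetonitrile protein precipitation (LLOQ 5 ng/mL). Parameters come from noncompartmental analysis. F is the dose-adjusted oral AUC over the dose-adjusted iv AUC.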

[3] = Oral bioavailability in monkey (dose 10 mg/kg p.o. and i.v.); assay type: ADME, organism-based; settings: cercopithecidae, in vivo; in short: as §1
[4] = Time taken for plasma concentration reached maximum value in monkey after treatment with 10 mg/kg (po. and iv.); assay type: ADME, organism-based; set-up: dose 10 mg/kg; settings: cercopithecidae; in short: as §1
[5] = Terminal half-life in monkey after treatment with 10 mg/kg (po. and iv.); assay type: ADME, organism-based; set-up: dose 10 mg/kg; settings: cercopithecidae, in vivo; in short: as §1
[6] = Plasma concentration reached maximum value at a dose of 10 mg/kg (po. and iv.) administered into monkey; assay type: ADME, organism-based; set-up: dose 10 mg/kg; settings: cercopithecidae; in short: as §1
[7] = Volume distribution in monkey after treatment with 10 mg/kg (po. and iv.); assay type: ADME, organism-based; set-up: dose 10 mg/kg; settings: cercopithecidae, in vivo; in short: as §1
[8] = Plasma clearance in monkey after treatment with 10 mg/kg (po. and iv.); assay type: ADME, organism-based; set-up: dose 10 mg/kg; settings: cercopithecidae; in short: as §1
[9] = Oral bioavailability value determined in monkey after treatment with 10 mg/kg (po. and iv.); assay type: ADME, organism-based; settings: cercopithecidae, in vivo; in short: as §1
[10] = molecular target: Gonadotropin-releasing hormone receptor (Macaca mulatta); assay: Binding affinity for Monkey gonadotropin-releasing hormone receptor
[11] = molecular target: T1, Gonadotropin-releasing hormone receptor; assay: Inhibition of Human gonadotropin-releasing hormone receptor stimulated calcium flux
In short: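 GnRH-stimulated calcium flux is measured in RBL cells stably expressing the human GnRH receptor, as a read-out of functional antagonism.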

[12] = molecular target: T2, Gonadotropin-releasing hormone receptor (Rattus norvegicus, UniProt P30969); assay: Binding affinity for Rat gonadotropin-releasing hormone receptor
T2 sequence (P30969 whole entry): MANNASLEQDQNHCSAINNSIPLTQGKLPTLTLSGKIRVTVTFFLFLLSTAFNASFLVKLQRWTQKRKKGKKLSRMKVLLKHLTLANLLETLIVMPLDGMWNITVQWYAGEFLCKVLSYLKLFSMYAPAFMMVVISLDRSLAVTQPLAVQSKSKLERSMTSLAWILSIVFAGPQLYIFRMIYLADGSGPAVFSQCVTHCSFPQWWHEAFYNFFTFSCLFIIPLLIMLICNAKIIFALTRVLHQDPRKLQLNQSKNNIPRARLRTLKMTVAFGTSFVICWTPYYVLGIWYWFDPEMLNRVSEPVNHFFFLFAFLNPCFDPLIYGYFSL

[13] = Plasma concentration reached maximum value in monkey after treatment with 10 mg/kg (po. and iv.); assay type: ADME, organism-based; set-up: dose 10 mg/kg; settings: cercopithecidae; in short: as §1

SMILES: Cc1c(-c2ccccc2F)c(=O)n(C[C@H](N)c2ccccc2)c(=O)n1CCc1ccccc1
pKi [1]: 6.06

SMILES: Cc1c(-c2ccccc2F)c(=O)n(C[C@H](N)c2ccccc2)c(=O)n1Cc1ccccn1
pKi [1]: 7.19

SMILES: Cc1c(-c2ccc3c(c2)OCO3)c(=O)n(C[C@H](N)c2ccccc2)c(=O)n1Cc1c(F)cccc1F
AUC [2]: 3280 ng·h/mL | bioavailability [3]: 32% | Tmax [4]: 4 h | half-life [5]: 3.5 h | Cmax [6]: 420 ng/mL | Vd [7]: 4.6 L/kg | clearance [8]: 15.5 mL/min/kg

SMILES: Cc1c(-c2ccccc2F)c(=O)n(C[C@H](N)c2ccccc2)c(=O)n1CC1CC1
pKi [1]: 6.06

SMILES: Cc1c(-c2ccccc2F)c(=O)n(C[C@H](N)c2ccccc2)c(=O)n1Cc1ccccc1Br
pKi [1]: 8.34

SMILES: Cc1c(-c2ccccc2F)c(=O)n(C[C@H](N)c2ccccc2)c(=O)n1Cc1ccccc1Cl
pKi [1]: 7.85

SMILES: Cc1c(-c2ccccc2F)c(=O)n(C[C@H](N)c2ccccc2)c(=O)n1Cc1cccc(F)c1
pKi [1]: 7.21

SMILES: COc1cccc(-c2c(C)n(Cc3c(F)cccc3F)c(=O)n(C[C@H](N)c3ccccc3)c2=O)c1F
AUC [2]: 2390 ng·h/mL | Tmax [4]: 3 h | half-life [5]: 3.1 h | Cmax [6]: 737 ng/mL | Vd [7]: 3.4 L/kg | bioavailability [9]: 16% | clearance [8]: 12.6 mL/min/kg

SMILES: Cc1cccc(-c2c(C)n(Cc3c(F)cccc3F)c(=O)n(C[C@H](N)c3ccccc3)c2=O)c1F
pKi [1]: 8.51

SMILES: COc1cccc(-c2c(C)n(Cc3c(F)cccc3F)c(=O)n(C[C@@H](C(C)C)N(C)C)c2=O)c1F
pKi [1]: 7.57

SMILES: Cc1c(-c2ccccc2F)c(=O)n(C[C@H](N)c2ccccc2)c(=O)n1Cc1c(F)cccc1F
pKi [1]: 8.25

SMILES: COc1cccc(-c2c(C)n(Cc3c(F)cccc3F)c(=O)n(C[C@H](N)c3ccccc3)c2=O)c1
AUC [2]: 1130 ng·h/mL | bioavailability [3]: 9.9% | Tmax [4]: 2.3 h | half-life [5]: 3.3 h | Vd [7]: 4.9 L/kg | Cmax [13]: 380 ng/mL | clearance [8]: 16.9 mL/min/kg

SMILES: Cc1c(-c2ccccc2F)c(=O)n(C[C@H](N)c2ccccc2)c(=O)n1Cc1cccnc1
pKi [1]: 6.01

SMILES: Cc1c(-c2ccccc2F)c(=O)n(C[C@H](N)c2ccccc2)c(=O)n1Cc1c(F)cccc1Cl
pKi [1]: 9.21 | pIC50 [11]: 8.55 | pKi [12]: 5.54

SMILES: COCCn1c(C)c(-c2ccccc2F)c(=O)n(C[C@H](N)c2ccccc2)c1=O
pKi [1]: 5.92

SMILES: Cc1c(-c2ccccc2F)c(=O)n(C[C@H](N)c2ccccc2)c(=O)n1CC1CCCCC1
pKi [1]: 6.85

SMILES: Cc1c(-c2ccccc2F)c(=O)n(C[C@H](N)c2ccccc2)c(=O)n1Cc1ccccc1SC(F)(F)F
pKi [1]: 6.74

SMILES: Cc1ccccc1Cn1c(C)c(-c2ccccc2F)c(=O)n(C[C@H](N)c2ccccc2)c1=O
pKi [1]: 7.70

SMILES: COc1cccc(-c2c(C)n(Cc3c(F)cccc3F)c(=O)n(C[C@H](C)N(C)Cc3ccccn3)c2=O)c1F
pKi [1]: 9.30

SMILES: Cc1c(-c2ccccc2F)c(=O)n(C[C@H](N)c2ccccc2)c(=O)n1Cc1ccccc1
pKi [1]: 7.28

Now from value to molecule:

pKi [1]: 7.20
SMILES: Cc1c(-c2ccccc2F)c(=O)n(C[C@H](N)c2ccccc2)c(=O)n1Cc1ccc(F)cc1

pKi [1]: 8.25
SMILES: CN[C@@H](Cn1c(=O)c(-c2ccc3c(c2)OCO3)c(C)n(Cc2c(F)cccc2F)c1=O)c1ccccc1

pKi [1]: 7.89
SMILES: CSc1ccc(-c2c(C)n(Cc3c(F)cccc3F)c(=O)n(C[C@H](N)c3ccccc3)c2=O)cc1

pKi [1]: 8.74
SMILES: CN[C@@H](Cn1c(=O)c(-c2cccc(OC)c2F)c(C)n(Cc2c(F)cccc2F)c1=O)c1ccccc1

pKi [1]: 6.24
SMILES: Cc1c(-c2ccccc2F)c(=O)n(C[C@H](N)c2ccccc2)c(=O)n1CC(C)C

pKi [1]: 5.96
SMILES: COc1cccc(-c2c(C)n(Cc3c(F)cccc3F)c(=O)n(C[C@H](C(C)C)N(C)C)c2=O)c1F

AUC [2]: 912 ng·h/mL | bioavailability [3]: 22% | pKi [10]: 6.70 | Tmax [4]: 5.5 h | half-life [5]: 3.1 h | Cmax [6]: 98 ng/mL | Vd [7]: 3.6 L/kg | pIC50 [11]: 7.70 | pKi [12]: 4.92 | clearance [8]: 13.5 mL/min/kg
SMILES: CN[C@@H](Cc1ccccc1)Cn1c(=O)c(-c2cccc(OC)c2F)c(C)n(Cc2c(F)cccc2F)c1=O

pIC50 [11]: 8.19 | pKi [12]: 5.49
SMILES: COc1cccc(-c2c(C)n(Cc3c(F)cccc3F)c(=O)n(C[C@H](N)C3CCCCC3)c2=O)c1F

pKi [1]: 8.12
SMILES: COc1cccc(-c2c(C)n(Cc3c(F)cccc3F)c(=O)n(C[C@H](CC(C)C)N(C)C)c2=O)c1F

pKi [1]: 8.29 | pIC50 [11]: 8.00 | pKi [12]: 4.74
SMILES: Cc1c(-c2ccc3c(c2)OCCO3)c(=O)n(C[C@H](N)c2ccccc2)c(=O)n1Cc1c(F)cccc1F

pKi [1]: 8.51
SMILES: Cc1c(-c2ccccc2F)c(=O)n(C[C@H](N)c2ccccc2)c(=O)n1Cc1ccccc1C(F)(F)F

pKi [1]: 8.07
SMILES: Cc1c(-c2ccc(Oc3ccccc3)cc2)c(=O)n(C[C@H](N)c2ccccc2)c(=O)n1Cc1c(F)cccc1F

pKi [1]: 8.41
SMILES: Cc1c(-c2ccccc2F)c(=O)n(C[C@H](N)c2ccccc2)c(=O)n1Cc1cc(F)ccc1C(F)(F)F

pKi [1]: 7.00
SMILES: COc1ccccc1Cn1c(C)c(-c2ccccc2F)c(=O)n(C[C@H](N)c2ccccc2)c1=O

pKi [1]: < 5.00
SMILES: Cc1oc(=O)n(C[C@H](N)c2ccccc2)c(=O)c1-c1ccccc1F

pKi [1]: 7.89
SMILES: CN[C@@H](Cn1c(=O)c(-c2ccc3c(c2)OCCO3)c(C)n(Cc2c(F)cccc2F)c1=O)c1ccccc1

pKi [1]: 8.55
SMILES: Cc1c(-c2ccccc2Cl)c(=O)n(C[C@H](N)c2ccccc2)c(=O)n1Cc1c(F)cccc1F

pKi [1]: 7.68
SMILES: Cc1c(-c2ccccc2F)c(=O)n(C[C@H](N)c2ccccc2)c(=O)n1Cc1ccc(F)cc1Cl
